Assay outcomes: PubChem, several laboratories
In the library only some 1.2% were active in any assay of this set; here they are far more common.
MsrA act: bovine MsrA enzyme activators, primary screen, biochemical, absorbance, HTS; purified bovine MsrA, absorbance read-out; activation, % at 10.6 µM; 360,000 compounds, 0.3% hits; AID 602163, 2012; in the data active = activation above about 7.5%;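 also: 0% = vehicle and 100% = reference activator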
procasp3 activ: activators of human procaspase-3 D3A mutant, primary screen, biochemical, absorbance, PC-3 D3A mutant, single concentration; Caspase-3 (Homo sapiens), P42574; recombinant procaspase-3 D3A, Ac-DEVD-pNA absorbance 405 nm; activation, % at 8.5 µM; 330,000 compounds, 0.11% hits; AID 463141, 2010;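 active = activation above the mean of all tested compounds plus 3 SD, cut at about 21% in these data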;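 also: 0% = DMSO alone and 100% = DMSO wells spiked with extra 5 µM PC-3 D3A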
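System: Procaspase-3 D3A mutant. Medium: Zinc-free 300 mM NaCl, 50 mM HEPES, 0.01% Triton X-100. Schedule: 1 h preincubation plus 2 h reaction at 25 °C. Measured by: 405 nm absorbance of p-nitroaniline, reads at 0 and 120 min. Read-out: percent activation relative to control range.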
proCasp7 act: procaspase-7 activators, primary screen, counter-screen for procaspase-3 activator project, biochemical, absorbance, HTS, human; Caspase-7 (Homo sapiens), P55210; recombinant procaspase-7, Ac-DEVD-pNA absorbance 405 nm; D23A/D198A/D206A triple mutant, cannot self-cleave; scale: DMSO 0, 5 µM enzyme 100; activation, % at 8.5 µM; 330,000 compounds, 0.093% hits; AID 463210, 2010;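 active = percent activation above the screen-wide mean plus 3 SD, cut at about 25% in these data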
Target sequence (P55210 whole entry D23A/D198A/D206A): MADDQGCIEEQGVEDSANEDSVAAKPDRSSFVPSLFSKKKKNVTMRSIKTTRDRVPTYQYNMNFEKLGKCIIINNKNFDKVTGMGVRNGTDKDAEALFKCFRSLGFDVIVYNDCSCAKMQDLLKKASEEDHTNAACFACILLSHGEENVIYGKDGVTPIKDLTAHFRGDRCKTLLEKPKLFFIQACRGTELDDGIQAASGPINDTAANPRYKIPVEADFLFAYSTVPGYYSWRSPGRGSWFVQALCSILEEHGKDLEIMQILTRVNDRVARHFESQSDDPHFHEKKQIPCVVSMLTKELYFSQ
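Replicates: singlicate. Assay system: Procaspase-7 triple mutant (PC-7 D3A). Signal: 405 nm absorbance of p-nitroaniline. Times: 1 h preincubation, 2 h reaction. Buffer or medium: Zinc-free HEPES pH 7.4 with 300 mM NaCl, 0.01% Triton X-100. Also added: DEVD-pNA substrate. Benchmarks: DMSO wells as 0%, DMSO with 5 µM added PC-7 as 100%.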
MsrA inh: bovine MsrA enzyme inhibitors, primary screen, biochemical, absorbance, HTS; Methionine sulfoxide reductase A (Bos taurus); purified bovine MsrA, absorbance read-out; inhibition, % at 15.5 µM; 360,000 compounds, 0.75% hits; AID 651718, 2012;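 also: 0% = vehicle wells with enzyme and 100% = reference inhibitor wells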
Bfl-1 A1 inh: caspase 3/7 activation in MEF A1-2A-BIM cells, primary screen, A1 inhibitor project, cell-based, luminescence, HTS; 330,000 compounds, 0.066% hits; Caspase-Glo 3/7 luminescence, 3 h; percent of clofoctol response, vehicle zero; caspase activation, % (test concentration not listed);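 active = over half of replicate activation scores above 10%, or exactly half above 10 with the replicate mean above 10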
MsrA inh confirm: bovine MsrA inhibitors, retest, confirmation, biochemical, absorbance, HTS; inhibition, % at 15.5 µM; 2,300 compounds, 41% hits; shares compounds with MsrA inh; purified bovine MsrA, absorbance read-out;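 also: coupled to thioredoxin reductase with NADPH and selenocystamine and DMSO as substrate; 0% = vehicle only and 100% = full effect of reference inhibitor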
Starred values were filed as active, the others as inactive. Rule as the data show it, unless noted: active = inhibition above about 4.5%; inactive = the rest.

How did O=C(NCc1ccco1)C(=O)NN=Cc1ccccc1O do in these assays?
MsrA inh: 2

Results for Nc1ccc(-c2nc3ncccc3o2)c(Cl)c1 ?
MsrA act: -10; procasp3 activ: 2; proCasp7 act: 4; MsrA inh: 6.0*; Bfl-1 A1 inh: -1; MsrA inh confirm: 5.2*

How did CN(C)c1ccc(/C=N/NC(=O)CNC(=O)c2ccncc2)cc1 do in these assays?
MsrA act: -7; procasp3 activ: 0; proCasp7 act: 6; MsrA inh: 5.1*; Bfl-1 A1 inh: 2; MsrA inh confirm: 5.1*

Results for CN1OC[C@@H]2CN(Cc3ccc4c(c3)OCO4)[C@H](c3ccc(-n4ccnc4)cc3)C[C@@H]21 ?
MsrA inh: -1

How did N#CC1=C(N)Oc2ccc3ccccc3c2C1c1cccnc1 (configuration not stated) do in these assays?
MsrA act: -1; MsrA inh: 6.6*; MsrA inh confirm: 3

How did CCOCCn1c(=NC(=O)CSCC(=O)Nc2cc(C)on2)sc2cc(OC)ccc21 do in these assays?
MsrA act: -3; procasp3 activ: 4; proCasp7 act: 8; MsrA inh: 6.3*; Bfl-1 A1 inh: 1; MsrA inh confirm: 2

How did COc1ccc(/C=C(\C#N)C(=O)N=CN(C)C)cc1 do in these assays?
MsrA act: -2; procasp3 activ: 8; proCasp7 act: 0; MsrA inh: 1; Bfl-1 A1 inh: -1

What do the screens show for `COc1ccc(/C(O)=C2/C(=O)C(=O)N(CCCN3CCOCC3)C2c2ccc(Cl)cc2)cc1` (configuration not stated)?
MsrA act: -3; MsrA inh: 6.8*; MsrA inh confirm: 2

Results for Cc1cc(N/N=C/c2ccc(O)cc2O)nc(-n2nc(C)cc2C)n1 ?
MsrA act: -10; procasp3 activ: -3; proCasp7 act: 4; MsrA inh: 4.8*; Bfl-1 A1 inh: -1; MsrA inh confirm: 4

What do the screens show for `Cc1ccc2nc(C)c(C(=O)N/N=C/c3cccs3)n2c1`?
MsrA act: -7; procasp3 activ: 5; proCasp7 act: -14; MsrA inh: 3; Bfl-1 A1 inh: 0

What do the screens show for `CCOC(=O)Cc1csc(NC(=O)/C=C/c2ccc(Br)o2)n1`?
MsrA act: -9; procasp3 activ: -4; proCasp7 act: 8; MsrA inh: 5.5*; Bfl-1 A1 inh: 0; MsrA inh confirm: 4

What do the screens show for `CC(C)(C)c1nnc(NS(=O)(=O)c2ccc([N+](=O)[O-])cc2)s1`?
MsrA act: -2; MsrA inh: 2; Bfl-1 A1 inh: -2

Results for COC(=O)c1cc2c(c3c4ccccc4n(S(=O)(=O)c4cccc(C)c4)c13)C(=O)N(C)C2 ?
MsrA inh: 0

How did FC(F)(F)c1ccc(N=Cc2sc(N3CCOCC3)nc2-c2ccccc2)cc1 do in these assays?
MsrA act: -2; procasp3 activ: 2; proCasp7 act: -6; MsrA inh: 18*; Bfl-1 A1 inh: 0; MsrA inh confirm: 17*

What do the screens show for `COc1ccc(/C=C/C(=O)OCC(=O)Nc2ccc(S(N)(=O)=O)cc2)cc1OC`?
MsrA act: -7; procasp3 activ: 2; proCasp7 act: 9; MsrA inh: 4.8*; Bfl-1 A1 inh: 0; MsrA inh confirm: 2

Results for CCCCc1n[nH]c2c1/C(=N/OCC)CC(C)(C)C2 ?
MsrA act: -2; procasp3 activ: 0; proCasp7 act: -4; MsrA inh: 19*; Bfl-1 A1 inh: 1; MsrA inh confirm: 13*
